The results in this text go back to ChEMBL document CHEMBL2029235, “Bio-inspired synthesis and biological evaluation of a colchicine-related compound library” (Bioorg Med Chem Lett, 2012).

A word on the IC50: it is the midpoint of a concentration-inhibition curve.

Assay [1] has as its system HT-29. Description: Cytotoxicity against human HT-29 cells after 96 hrs by MTT assay. Format: functional, cell-based. The settings on record: HT-29, 96 h. In outline: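 HT-29 cells in RPMI-1640 with 10% newborn calf serum, 37 °C, 5% CO2. Seeded at 5 × 10^3 cells/well and grown 24 h, then given fresh medium with graded compound concentrations for 96 h. MTT (5 mg/mL stock) added for 1–2 h at 37 °C. Formazan dissolved in DMSO and read at 570 nm; viability taken as absorbance fraction of untreated wells. Run in triplicate, mean ± SD.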
Background: Tetrazolium assays rely on reduction of a dye to a coloured formazan, in cell work by metabolically active cells.

Assay [2] has as its system HT-29. Description: Cytotoxicity against human HT-29 cells.

`COc1cc2c3c(c1O)-c1c(cc(OC)c(OC)c1OC)CC[C@@H]3N(C)CC2=O`: in the assay on HT-29 [1], 22.5 µM corresponded to half-maximal inhibition (IC50).
Still for that read-out and setting: under `COc1cc2c(cc1O)[C@H](CCc1cc(OC)c(OC)c(OC)c1)N(C(=O)C(F)(F)F)CC2` stands greater than 50 µM.
Same read-out and setting: for `COc1cc2c3c(c1O)-c1c(cc(OC)c(OC)c1OC)CC[C@@H]3N(S(C)(=O)=O)CC2` the value was 7.95 µM.
The same measure, in the same setting: under `COc1cc2c3c(c1O)-c1c(cc(OC)c(OC)c1OC)CC[C@@H]3N(S(=O)(=O)C(F)(F)F)CC2` stands 10.4 µM.
In turn, `COc1cc2c3c(c1O)-c1c(cc(OC)c(OC)c1OC)CC[C@@H]3N(C(C)=O)CC2` displayed a half-inhibitory concentration (IC50) with HT-29 [1] of 13.3 µM.
Same read-out and setting: for `COc1cc2c3c(c1O)-c1c(cc(OC)c(OC)c1OC)CC[C@@H]3N(C(=O)C(F)(F)F)CC2` the value was 6.45 µM; for `COC1=C[C@@]23CCN(S(C)(=O)=O)[C@@H](CCc4cc(OC)c(OC)c(OC)c42)C3=CC1=O`, greater than 50 µM.
On the same count and under the same terms, for `COC1=C[C@@]23CCN(S(=O)(=O)C(F)(F)F)[C@@H](CCc4cc(OC)c(OC)c(OC)c42)C3=CC1=O` the value was 15.7 µM; for `COC1=C[C@@]23CCN(S(=O)(=O)c4ccc(C)cc4)[C@@H](CCc4cc(OC)c(OC)c(OC)c42)C3=CC1=O`, 42.7 µM.
On the same count and under the same terms, for `COC1=C[C@@]23CCN(C(C)=O)[C@@H](CCc4cc(OC)c(OC)c(OC)c42)C3=CC1=O` the value was 37.8 µM.
In the assay on HT-29 [1], `COC1=C[C@@]23CCN(C(=O)C(F)(F)F)[C@@H](CCc4cc(OC)c(OC)c(OC)c42)C3=CC1=O` gave a 50% inhibitory concentration (IC50) greater than 50 µM.
The same measure, in the same setting: under `COc1cc2c(cc1O)[C@@H]1CCc3cc(OC)c(OC)c(OC)c3[C@H]2CN1S(C)(=O)=O` stands 11.6 µM.
The same measure, in the same setting: for `COc1cc2c(cc1O)[C@@H]1CCc3cc(OC)c(OC)c(OC)c3[C@H]2CN1S(=O)(=O)c1ccc(C)cc1` the value was 10.8 µM; for `COc1cc2c(cc1O)[C@@H]1CCc3cc(OC)c(OC)c(OC)c3[C@H]2CN1C(C)=O`, greater than 50 µM.
On the same count and under the same terms, for `COc1cc2c(cc1O)[C@@H]1CCc3cc(OC)c(OC)c(OC)c3[C@H]2CN1C(=O)C(F)(F)F` the value was 27.8 µM; for `COc1cc2c(cc1OC(C)=O)[C@@H]1CCc3cc(OC)c(OC)c(OC)c3[C@H]2CN1C(=O)C(F)(F)F`, 40.8 µM.
Turning to `COc1cc2c(c(OC)c1OC)[C@H]1CN(S(=O)(=O)c3ccc(C)cc3)[C@@H](CC2)C2=CC(=O)C(=O)C=C21`, the IC50 in the assay on HT-29 [1] came to 6.6 µM.
Take `COc1cc2c(cc1O)[C@H]1CCc3cc(OC)c(OC)c(OC)c3[C@@H](C2)N1Cc1ccccc1`: in the assay with HT-29 [1], the IC50 was 9.1 µM.
Same read-out and setting: under `COc1cc2c(cc1OC(C)=O)[C@H]1CCc3cc(OC)c(OC)c(OC)c3[C@@H](C2)N1Cc1ccccc1` stands 21.7 µM.
On the same count and under the same terms, under `COc1cc2c(cc1OC)[C@H]1CCc3cc(OC)c(OC)c(OC)c3[C@@H](C2)N1C` stands greater than 50 µM.
Still for that read-out and setting: for `COc1cc2c(cc1O)[C@H]1CCc3cc(OC)c(OC)c(OC)c3[C@@H](C2)N1C` the value was greater than 50 µM; for `COc1cc2c(cc1OC(C)=O)[C@H]1CCc3cc(OC)c(OC)c(OC)c3[C@@H](C2)N1C`, 43.5 µM; for `COC1=CC2(C=C(OC)C1=O)CC[C@H]1c3c(cc(OC)c(O)c32)CCN1S(=O)(=O)C(F)(F)F`, 46.5 µM.
The compound `COC1=CC2(C=C(OC)C1=O)CC[C@H]1c3c(cc(OC)c(O)c32)CCN1C(C)=O` had an IC50 in the assay with HT-29 [1] of 45.9 µM.
Same read-out and setting: for `COC1=CC2(C=C(OC)C1=O)CC[C@H]1c3c(cc(OC)c(O)c32)CCN1C` the value was greater than 50 µM; for `COc1cc2c3c(c1O)-c1c(cc(OC)c(OC)c1OC)CC[C@@H]3N(S(=O)(=O)C(F)(F)F)CC2=O`, 1.16 µM; for `COc1cc2c(c(OC)c1OC)-c1c(OC(C)=O)c(OC)cc3c1[C@H](CC2)N(C)CC3=O`, 27.2 µM.
On the same count and under the same terms, under `COc1cc2c(c(OC)c1OC)-c1c(OC(=O)Oc3ccccc3)c(OC)cc3c1[C@H](CC2)N(C)CC3=O` stands 30.8 µM.
Same read-out and setting: for `COc1cc2c3c(c1O)-c1c(cc(OC)c(OC)c1OC)CC[C@@H]3N(S(C)(=O)=O)C(O)C2=O` (some centres undefined) the value was greater than 50 µM; for `COc1cc2c3c(c1O)-c1c(cc(OC)c(OC)c1OC)CC[C@@H]3N(C(=O)C(F)(F)F)C=C2`, 0.684 µM.
In the assay with HT-29 [1], `COc1cc2c(c(OC)c1OC)-c1c(OC(C)=O)c(OC)cc3c1[C@H](CC2)N(C(=O)C(F)(F)F)C=C3` had an IC50 of 1.25 µM.
On the same count and under the same terms, for `COc1cc2c(c(OC)c1OC)-c1c(OS(=O)(=O)C(F)(F)F)c(OC)cc3c1C(=CC2)N(S(=O)(=O)C(F)(F)F)C=C3` the value was 10.1 µM; for `COc1cc2ccnc3c2c(c1O)-c1c(cc(OC)c(OC)c1OC)CC3`, 0.179 µM; for `COc1cc2c(c(OC)c1OC)-c1c(OC(C)=O)c(OC)cc3ccnc(c13)CC2`, 0.189 µM.
On the same count and under the same terms, for `COc1cc2c(c(OC)c1OC)-c1c(OC(=O)C3CCCCC3)c(OC)cc3ccnc(c13)CC2` the value was 0.99 µM.
Same read-out and setting: under `COc1cc2c(c(OC)c1OC)-c1c(OC(=O)c3ccccc3)c(OC)cc3ccnc(c13)CC2` stands 2.56 µM.
`COC(=O)Oc1c(OC)cc2ccnc3c2c1-c1c(cc(OC)c(OC)c1OC)CC3` had an IC50 with HT-29 [1] of 0.182 µM.
On the same count and under the same terms, under `COc1cc2c(c(OC)c1OC)-c1c(OC(=O)OCC(Cl)(Cl)Cl)c(OC)cc3ccnc(c13)CC2` stands 0.229 µM.
On the same count and under the same terms, under `COc1cc2c(c(OC)c1OC)-c1c(OC(=O)Oc3ccccc3)c(OC)cc3ccnc(c13)CC2` stands 0.132 µM; under `COc1cc2c(c(OC)c1OC)-c1c(OC(=S)n3ccnc3)c(OC)cc3ccnc(c13)CC2`, 0.293 µM.
Still for that read-out and setting: under `COc1cc2c(c(OC)c1OC)-c1c(OS(C)(=O)=O)c(OC)cc3ccnc(c13)CC2` stands 24.4 µM; under `COc1cc2c(c(OC)c1OC)-c1c(OS(=O)(=O)C(F)(F)F)c(OC)cc3ccnc(c13)CC2`, 24.6 µM; under `COC1=CC2=C3c4c(c(OC)cc5ccnc(c45)CC2)O[C@]3(OC)C1=O`, 23.9 µM.
As to `COc1cc2c(c(OC)c1OC)-c1ccc(OC)c(=O)cc1[C@@H](NC(C)=O)CC2` [COLCHICINE], in the assay on HT-29 [2], the half-inhibitory concentration (IC50) was found to be 0.008 µM.
